Screening results from PubChem BioAssay.
GSTO1 inh: blocks human GSTO1 in RBBP9 counter-screen; P78417; inhibition, % at 5.96 µM; recombinant GSTO1, activity-based probe fluorescence polarization; AID 1974; 1.1% of 300,000 active;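 active means inhibition above the campaign mean inhibition plus 3 SD, cut at about 35% in these data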;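 further: 0% = GSTO1-1 with DMSO and 100% = wells lacking GSTO1-1 enzyme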
SIAE primary: human SIAE inhibition, primary screen; SIAE FP-Rh probe binding, fluorescence polarization; AID 1053197; 0.69% of 370,000 active; inhibition, % at 9.66 µM;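 active means inhibition above a cutoff: mean of compounds within the control limits plus 3 SD of those, cut at about 17% in these data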;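 further: 0% = plate median of compound wells and 100% = probe without SIAE protein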
TDP2 absorb: TDP2 (human) inhibition, absorbance primary screen; recombinant TDP2, T5PNP hydrolysis, p-nitrophenol absorbance 415 nm; inhibition, % at 12.8 µM; 0.34% of 370,000 active;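 active means inhibition above the mean of all tested compounds plus 3 SD, set per campaign, cut at about 25% in these data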;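 further: 0% = DMSO with enzyme and 100% = buffer with substrate but no TDP2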
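System – recombinant human TDP2 · Amount – 120 nM TDP2 per well · Buffer or medium – Mg2+-containing Tris-HCl buffer, pH 7.5 · Reagent – T5PNP substrate, 5 mM · Dosing – 12.8 µM single point, 1% DMSO · Incubation – 2 h at 37 °C · Measured by – epi absorbance · Read-out basis – percent inhibition · Benchmarks – high control without enzyme, low control DMSO plus TDP2 · Repeats – singlicate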
Apaf-1 inh: human Apaf-1 inhibition | 0.71% of 330,000 active | inhibition, % at 20 µM | reconstituted apoptosome caspase-3 activity, DEVD-Rh110 fluorescence; active means inhibition of at least 40% at 20 µM;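 further: plate controls were DMSO wells for no effect and DEVD-CHO caspase inhibitor wells for full effect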
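Material: biochemical Apaf-1 apoptosome reconstitution. Medium: Hepes buffer, pH 7.5. Also added: cytochrome c activation, bis-DEVD rhodamine 110 substrate. Timing: 30 min compound preincubation, 50 min activation, room temperature. Measured by: rhodamine 110 fluorescence at Ex 480/Em 540 nm.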
PAD4 inh: blocks human protein arginine deiminase 4. Q9UM07. recombinant PAD4, RCA probe fluorescence polarization. inhibition, % at 6.36 µM. 0.41% of 330,000 active;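 active means percent inhibition above a cutoff equal to the mean of all tested compounds plus 3 SD, cut at about 15% in these data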;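 further: 0% = PAD4 with RCA probe and DMSO and 100% = probe without PAD4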
TCR CD3 inh: inhibitors of human TCR-CD3 interaction; TAMRA-labeled TCR probe fluorescence, biochemical; inhibition, % at 9.4 µM; 0.37% of 360,000 active; AID 651800; in the data active means inhibition above about 19%;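 further: recombinant mutant TCR 2C K166C tagged with TAMRA read by polarization; 0% = receptor in buffer alone and 100% = receptor with positive control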
GSTO1 inh conf: confirmation of human GSTO1 inhibitors | shares compounds with GSTO1 inh | recombinant GSTO1, probe fluorescence polarization | inhibition, % at 5.96 µM | 54% of 2,400 active | AID 2176;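 active means inhibition above the primary screen's cutoff, its mean inhibition plus 3 SD, cut at about 35% in these data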;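 further: loss of polarization as inhibitors block binding of rhodamine sulfonate ester activity probe; 0% = GSTO1 with DMSO and 100% = wells lacking GSTO1 enzyme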
PAD4 confirm: confirmation of human PAD4 inhibitors | 28% of 1,200 active | recombinant PAD4, RCA probe fluorescence polarization | inhibition, % at 6.36 µM | shares compounds with PAD4 inh;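 active means mean inhibition across replicates above the hit cutoff set by the earlier primary screen, cut at about 15% in these data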;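 further: inhibitors block active-site labeling by the probe so polarization falls; 0% = PAD4 with probe and DMSO and 100% = probe without PAD4 enzyme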
An asterisk follows results filed as active; . = no result given; + = active, no number. Shown are actives, neighbours in structure and some others; about 2.4% of the full set was active somewhere.

SMILES	GSTO1 inh	SIAE primary	TDP2 absorb	Apaf-1 inh	PAD4 inh	TCR CD3 inh	GSTO1 inh conf	others
Cc1cc(NC(=O)C(C)SCC(=O)Nc2ccc(Br)cc2Br)no1 (stereo not drawn)	31	0	14	10	1	6	.
O=C1c2cc([N+](=O)[O-])cc3cc([N+](=O)[O-])cc(c23)C(=O)N1c1ccccn1	42*	-7	14	.	13	0	7
Cc1cc(=O)n(-c2ccc(C(=O)O)cc2)[nH]1	63*	5	22	9	2	-2	-1
Cc1ccsc1C=Nc1ccc(O)cc1	92*	.	.	94*	30*	.	37*	PAD4 confirm=-5
COc1ccc(Cl)cc1NS(=O)(=O)c1cn(C)nc1C	-2	8	15	0	-2	4	.
Cc1ccc2c(c1)c1c3n2CCN(C(=O)CN2CCN(C)CC2)C3CCC1 (stereo not drawn)	11	0	0	13	3	1	.
CCCOc1ccc(C=Nc2ccc(OC)c(S(=O)(=O)N3CCOCC3)c2)c(O)c1	.	-1	2	-4	0	0	.
O=C(OC1CCc2ccccc2C1=O)c1ccccc1O (stereo not drawn)	54*	2	7	15	1	2	48*
CC1CCCN(c2cc3c(cc2[N+](=O)[O-])C(=O)N(c2ccccc2)C3=O)C1 (stereo not drawn)	3	-4	-12	3	0	0	.
CC1CN(Cc2ccccn2)CCC1=O (stereo not drawn)	5	3	2	-4	4	1	.
Nc1ccc(C(=O)O)cc1[N+](=O)[O-]	0	4	-1	-8	-3	-2	.
COc1cc(C(=O)OCC(=O)NC2CCS(=O)(=O)C2)c([N+](=O)[O-])cc1OC (stereo not drawn)	1	7	2	-7	1	11	.
Cc1[nH][nH]c(=O)c1C(c1ccc(O)c(Br)c1)c1c(C)[nH][nH]c1=O	25	5	12	12	-6	1	.
Nc1nc(-c2cccs2)cs1	67*	.	.	-7	19*	.	13	PAD4 confirm=5
COc1ccccc1NS(=O)(=O)c1ccc(C)c(C(=O)NCC(c2ccco2)N2CCCCC2)c1 (stereo not drawn)	4	0	9	12	-1	5	.
CN(C(=O)CSc1nnc(CNC(=O)c2ccccc2)o1)c1ccccc1	10	-1	2	-7	0	6	.
COc1ccc(Br)cc1CN(C)C(=O)Cc1ccc(OC)c(S(=O)(=O)N2CCOCC2)c1	.	-1	-5	-3	-1	-6	.
CN(C)c1ccc(N=Cc2ccco2)cc1	73*	.	.	16	21*	.	5
O=C(c1ccccc1N1CCOCC1)N1CCCC(Nc2ccc(F)cc2)C1 (stereo not drawn)	7	9	6	2	0	7	.
O=C(CN1CCN(Cc2ccccc2)CC1)N/N=C\c1c2ccccc2cc2ccccc12	.	5	2	.	.	.	.
O=C(O)C1Nc2c(O)cccc2C2C=CCC12 (stereo not drawn)	61*	64*	20	35	-3	72*	52*
CC1(C)CC2CC(C)(CN2S(=O)(=O)c2ccc(C(=O)Nc3cc(S(=O)(=O)N4CCOCC4)ccc3Cl)cc2)C1 (stereo not drawn)	-17	-10	9	2	0	5	.
c1ccc(CNc2ccccn2)cc1	-2	-4	-2	13	9	-9	.
CNC(=O)c1c(NC(=O)c2ccc(S(=O)(=O)N3CC(C)OC(C)C3)cc2)sc2c1CCN(C(C)C)C2 (stereo not drawn)	6	5	6	0	-4	6	.
CC(C)c1onc(C(=O)N(C)Cc2ccccc2)c1[N+](=O)[O-]	11	0	-3	2	-4	-4	.
SMILES	GSTO1 inh	SIAE primary	TDP2 absorb	Apaf-1 inh	PAD4 inh	TCR CD3 inh	GSTO1 inh conf	others
O=C1/C(=C/c2cccnc2)SC(=S)N1Nc1ccccc1	52*	0	5	4	-10	10	19
CCN1c2ccccc2N(C)C1(C)c1ccccc1 (stereo not drawn)	55*	.	.	.	20*	.	37*	PAD4 confirm=-17
CCC1Nc2ncnc(N3CCN(c4ccccc4)CC3)c2N(Cc2ccc(C)cc2)C1=O (stereo not drawn)	4	0	1	25	2	0	.
O=C(COc1ccc(Cl)cc1)NCc1nnc(SCC(=O)NCc2ccc3c(c2)OCO3)o1	1	-3	0	7	1	8	.
Cc1c(N)cccc1-n1cccc1	3	4	9	-17	-2	1	.
O=C1c2ccccc2C(=O)c2c1cccc2N1CCCC1	56*	0	13	.	28*	-22	10	PAD4 confirm=1
COc1cccc(COc2ccc3c(C)c(Cc4ccccc4)c(=O)oc3c2)c1	1	-6	5	13	3	-4	.
COC(=O)c1ccccc1NC(=O)COC(=O)CSc1nnc(N)s1	45*	1	0	-9	-5	2	32
O=C(COC(=O)c1ccc([N+](=O)[O-])s1)NC(=O)NCc1ccccc1	51*	-3	21	33	-3	-1	17
CCN1CCN(C(=O)c2ccc(Cl)c(S(=O)(=O)N(C)c3ccccc3)c2)CC1	.	8	5	1	-1	-4	.
O=C1CC(c2ccccc2)CC(O)=C1C=Nc1ccc(O)cc1 (stereo not drawn)	56*	1	0	24	-1	9	6
Cc1cccc(NC2=C/C(=N/S(=O)(=O)c3cccs3)c3ccccc3C2=O)c1	84*	16	20	.	28*	3	81*	PAD4 confirm=40*
COc1ccc(OC)c(-c2c3cc(O)c(=O)cc-3oc3cc(O)c(O)cc23)c1	50*	.	.	.	55*	.	73*	PAD4 confirm=+
CCOc1cc(CNc2ccc(N(C)C)cc2)cc(Br)c1OCC(=O)NC(C)(C)C	81*	-1	-4	44*	23*	-5	4	PAD4 confirm=0
CCc1ccc(S(=O)(=O)/N=C2/C=C(Sc3ncn[nH]3)C(=O)c3ccccc32)cc1	83*	.	.	.	37*	.	89*	PAD4 confirm=22*
CCOC(=O)C1=C(COC(=O)/C=C/c2ccc(F)cc2)NC(=O)NC1C (stereo not drawn)	.	-7	-4	.	.	-1	.
CC1(C)NC(=O)N(CC(=O)OCC(=O)c2ccc(Cl)s2)C1=O	.	0	2	-8	-4	0	.
Cc1ccc(S(=O)(=O)c2nc(S(C)(=O)=O)sc2N2CCC3(CC2)OCCO3)cc1	63*	2	-1	-5	4	0	5
CN(C)c1ccc(N/C=C/C(=O)c2ccco2)cc1	61*	11	16	5	23*	12	7	PAD4 confirm=-2
COCCNc1nc(NCc2ccccc2OC)c2sccc2n1	.	-2	-8	.	.	0	.
CCCCOc1ccc(N(CC(=O)NC(C)(C)CC)C(=O)CCC(=O)Nc2ccccn2)cc1	5	3	8	5	-3	3	.
